Reference: ChEMBL document CHEMBL3826935, “Synthesis and Pharmacology of (Pyridin-2-yl)methanol Derivatives as Novel and Selective Transient Receptor Potential Vanilloid 3 Antagonists” (J Med Chem, 2016)

What was measured:
[1] = target: T1, Transient receptor potential cation channel subfamily V member 3 (Homo sapiens) (UniProt Q8NET8); assay: Antagonist activity at human TRPV3 expressed in recombinant HEK293 cells assessed as inhibition of 2-APB induced calcium flux by FLIPR analysis; type: cell-based
T1 sequence (whole entry): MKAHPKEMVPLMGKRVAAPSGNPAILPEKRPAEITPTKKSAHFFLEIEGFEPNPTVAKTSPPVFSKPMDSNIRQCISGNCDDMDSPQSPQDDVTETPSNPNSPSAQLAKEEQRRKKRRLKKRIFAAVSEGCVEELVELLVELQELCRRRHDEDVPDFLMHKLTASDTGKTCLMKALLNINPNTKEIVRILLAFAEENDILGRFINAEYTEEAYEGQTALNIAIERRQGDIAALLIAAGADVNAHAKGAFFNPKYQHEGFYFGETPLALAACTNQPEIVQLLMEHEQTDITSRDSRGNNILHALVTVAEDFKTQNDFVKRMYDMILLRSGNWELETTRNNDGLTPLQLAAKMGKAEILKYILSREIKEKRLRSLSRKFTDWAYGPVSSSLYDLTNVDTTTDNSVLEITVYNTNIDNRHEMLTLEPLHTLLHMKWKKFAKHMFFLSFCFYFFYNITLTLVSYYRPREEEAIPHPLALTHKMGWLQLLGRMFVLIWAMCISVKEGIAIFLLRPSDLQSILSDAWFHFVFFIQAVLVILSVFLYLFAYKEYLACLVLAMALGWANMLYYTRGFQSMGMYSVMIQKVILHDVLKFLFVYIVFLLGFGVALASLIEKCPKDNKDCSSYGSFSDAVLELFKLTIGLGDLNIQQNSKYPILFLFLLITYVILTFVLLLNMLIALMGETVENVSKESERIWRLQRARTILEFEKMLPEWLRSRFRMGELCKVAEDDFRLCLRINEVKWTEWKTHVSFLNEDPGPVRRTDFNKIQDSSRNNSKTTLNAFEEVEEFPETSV
In short: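 HEK293 cells stably expressing human TRPV3 (I25V variant), plated the day before in DMEM + 10% FBS at 37 °C, 5% CO2. Calcium 4 dye loaded in Ca/Mg-free HEPES D-PBS pH 7.4 for 1–2 h at room temperature. Compound dilutions added with 3 min baseline, then 2-APB at 60 µM final; Ca2+ flux read 3 min on FLIPR. Kb from at least duplicates, averaged across independent runs.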

Liver microsome [2] = assay: Unbound intrinsic clearance in rat liver microsomes after 5 hrs by LC-MS/MS analysis; type: ADME
In short: (§1)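 Microsomal stability run in an automated high-throughput plate format. Intrinsic clearance corrected for nonspecific microsomal binding using measured unbound fraction (fu,mic), reported as unbound Clint in L/h/kg.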

Liver microsome [3] = assay: Unbound intrinsic clearance in human liver microsomes after 5 hrs by LC-MS/MS analysis; type: ADME; in short: as §1
Rattus norvegicus [4] = species on record: Rattus norvegicus; assay: Cardiotoxicity in rat assessed as increase in cardiac contractility at plasma concentration of 4.7 ug/ml; type: toxicity, organism-based
Rattus norvegicus [5] = species on record: Rattus norvegicus; assay: Cardiotoxicity in rat assessed as increase in mean arterial pressure; type: toxicity, organism-based, Artery; settings: in vivo
[6] = target: T2, Nuclear receptor subfamily 1 group I member 2 (Homo sapiens, UniProt O75469); assay: Activation of human PXR; type: ADME; settings: human
T2 sequence (O75469 whole entry): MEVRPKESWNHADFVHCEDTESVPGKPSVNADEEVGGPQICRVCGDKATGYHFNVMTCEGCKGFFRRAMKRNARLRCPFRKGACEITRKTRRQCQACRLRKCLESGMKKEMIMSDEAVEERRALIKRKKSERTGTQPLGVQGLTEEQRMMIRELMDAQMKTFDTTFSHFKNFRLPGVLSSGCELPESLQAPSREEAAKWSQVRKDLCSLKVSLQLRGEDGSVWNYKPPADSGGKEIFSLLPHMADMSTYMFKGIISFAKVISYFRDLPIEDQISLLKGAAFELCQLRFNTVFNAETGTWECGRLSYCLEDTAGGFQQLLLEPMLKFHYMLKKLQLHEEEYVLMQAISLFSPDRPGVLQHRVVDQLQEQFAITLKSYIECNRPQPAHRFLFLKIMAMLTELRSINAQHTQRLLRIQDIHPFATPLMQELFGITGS

Row | Compound | Kb [1] [nM] | CL free (Liver microsome [2]) [mL/min/kg] | CL free (Liver microsome [3]) [mL/min/kg] | Activity (Rattus norvegicus [4]) | Activity (Rattus norvegicus [5]) | Activity [6]
1 | C[C@]1(O)C[C@](c2cccc(OC(F)(F)F)c2)([C@H](O)c2ccccn2)C1 | 1310 | 50 | 120 | Non-toxic | Non-toxic | Not Active
2 | O[C@H](c1ccccn1)[C@]1(c2ccc(C(F)(F)F)cc2)C[C@@H](O)C1 | 1870 | 50 | 33 | Non-toxic | Non-toxic | Not Active
3 | O[C@H](c1ccccn1)[C@]1(c2ccnc(C(F)(F)F)c2)C[C@H](O)C1 | 60 | 50 | 33 | Non-toxic | Non-toxic | Not Active
4 | OC(c1ncccc1F)C1(c2ccc(Cl)c(Cl)c2)CCC1 (racemic) | 610 | 3000 | 833 | – | – | –
5 | OC(c1ccccn1)C1(c2ccccc2OC(F)(F)F)CCC1 (racemic) | 550 | 1830 | 1230 | – | – | –
6 | OC(c1ccc(F)cn1)C1(c2ccc(Cl)c(Cl)c2)CCC1 (racemic) | 910 | 3170 | 767 | – | – | –
7 | C[C@]1(O)C[C@](c2ccnc(C(F)(F)F)c2)([C@H](O)c2ccccn2)C1 | 500 | 83 | 67 | Non-toxic | Non-toxic | Not Active
8 | O[C@H](c1ccccn1)[C@]1(c2cccc(C(F)(F)F)c2)C[C@@H](O)C1 | 210 | 100 | 50 | Non-toxic | Non-toxic | Not Active
9 | C[C@]1(O)C[C@@](c2ccnc(C(F)(F)F)c2)([C@H](O)c2ccccn2)C1 | 4270 | 50 | 67 | Non-toxic | Non-toxic | Not Active
10 | C[C@]1(O)C[C@@](c2cc(C(F)(F)F)ccn2)([C@H](O)c2ccccn2)C1 | 730 | 120 | 33 | Non-toxic | Non-toxic | Not Active
11 | O[C@H](c1ccccn1)[C@@]1(c2ccc(Cl)c(Cl)c2)CCCO1 | 43 | 2980 | 383 | – | – | –
12 | OC(c1ccccn1)C1(c2ccc(Cl)c(Cl)c2)COC1 (stereo not given) | 7370 | 417 | 130 | – | – | –
13 | O[C@H](c1ccccn1)C1(c2ccc(OC(F)(F)F)cc2)CCC1 | 140 | 1050 | 333 | – | – | –
14 | OC(c1ccccn1)C1(c2ccc(C(F)(F)F)cc2)CNC1 (stereo not given) | 6680 | 50 | 33 | – | – | –
15 | O[C@H](c1ccccn1)[C@]1(c2ccc(Cl)c(Cl)c2)CCO1 | 150 | 50 | 67 | – | – | –
16 | O[C@H](c1ccccn1)C1(c2ccc(Cl)c(Cl)c2)CC(F)(F)C1 | 80 | 850 | 250 | – | – | –

Row | Compound | Kb [1] [nM] | CL free (Liver microsome [2]) [mL/min/kg] | CL free (Liver microsome [3]) [mL/min/kg] | Activity (Rattus norvegicus [4]) | Activity (Rattus norvegicus [5]) | Activity [6]
17 | C[C@@]1(c2ccc(OC(F)(F)F)cc2)C[C@](O)(c2ccccn2)CO1 | 1710 | 383 | 217 | – | – | –
18 | O[C@H](c1ccccn1)[C@@]1(c2ccc(Cl)c(Cl)c2)CCO1 | 380 | 1000 | 217 | – | – | –
19 | CC(O)(c1ccccn1)C1(c2ccc(Cl)c(Cl)c2)CCC1 (racemic) | 3400 | 6330 | 1670 | – | – | –
20 | C[C@]1(c2ccc(OC(F)(F)F)cc2)C[C@@](O)(c2ccccn2)CO1 | 2460 | 150 | 120 | – | – | –
21 | O[C@]1(c2ccccn2)CC[C@@H](c2ccc(C(F)(F)F)cc2)C1 | 130 | 7670 | 383 | – | – | –
22 | O[C@]1(c2ccccn2)CC[C@H](c2ccc(C(F)(F)F)cc2)C1 | 540 | 1430 | 333 | – | – | –
23 | OC(c1cc(F)ccn1)C1(c2ccc(Cl)c(Cl)c2)CCC1 (racemic) | 640 | 3850 | 533 | – | – | –
24 | O[C@H](c1ccccn1)C1(c2cccc(OC(F)(F)F)c2)CCC1 | 80 | 1720 | 2220 | – | – | –
25 | OC(c1ncccn1)C1(c2ccc(OC(F)(F)F)cc2)CCC1 (racemic) | 1540 | 483 | 100 | – | – | –
26 | O[C@@]1(c2ccccn2)CC[C@H](c2ccc(C(F)(F)F)cc2)C1 | 610 | 350 | 400 | – | – | –
27 | O[C@H](c1ncccn1)C1(c2ccc(Cl)c(Cl)c2)CCC1 | 370 | 833 | 267 | – | – | –
28 | CN1CC(c2ccc(C(F)(F)F)cc2)(C(O)c2ccccn2)C1 (stereo not given) | 6630 | 120 | 50 | – | – | –
29 | C[C@@]1(c2ccc(OC(F)(F)F)cc2)C[C@@](O)(c2ccccn2)CO1 (single isomer, unassigned) | 1120 | 333 | 67 | – | – | –
30 | O[C@@]1(c2ccccn2)CC[C@@H](c2ccc(C(F)(F)F)cc2)C1 | 240 | 2520 | 150 | – | – | –
31 | O[C@H](c1ccccn1)[C@]1(c2ccc(Cl)c(Cl)c2)CCCO1 | 470 | – | – | – | – | –
32 | OC(c1ccccn1)C1(c2ccc(Cl)c(Cl)c2)CCOC1 (stereo not given) | 630 | 983 | 417 | – | – | –
